Measured values: ChEMBL document CHEMBL1938308, “Discovery of potent, selective and orally bioavailable triaryl-sulfonamide based PTP1B inhibitors” (Bioorg Med Chem Lett, 2012)
Active and inactive are the calls of the source. No cut-off for these calls is given here.

Experiments:
[1] = target: T1, Tyrosine-protein phosphatase non-receptor type 1 (Homo sapiens, UniProt P18031); assay: Inhibition of PTP1B assessed as para-nitrophenyl phosphate catalyzed hydrolysis of para-nitrophenol by p-NPP assay
T1 sequence (P18031 whole entry): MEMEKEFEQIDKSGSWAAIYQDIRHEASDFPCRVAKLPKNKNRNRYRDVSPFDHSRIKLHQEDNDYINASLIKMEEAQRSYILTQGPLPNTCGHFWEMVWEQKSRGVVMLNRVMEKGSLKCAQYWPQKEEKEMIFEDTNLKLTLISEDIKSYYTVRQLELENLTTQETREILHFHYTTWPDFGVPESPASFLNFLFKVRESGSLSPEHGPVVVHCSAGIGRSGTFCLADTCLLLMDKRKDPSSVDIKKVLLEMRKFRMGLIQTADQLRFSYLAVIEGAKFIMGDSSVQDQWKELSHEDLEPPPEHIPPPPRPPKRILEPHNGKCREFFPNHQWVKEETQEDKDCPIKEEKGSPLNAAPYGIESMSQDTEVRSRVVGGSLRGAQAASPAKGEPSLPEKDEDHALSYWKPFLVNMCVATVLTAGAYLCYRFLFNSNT
How it was run: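 Enzymatic pNPP assay: initial rate of PTP1B-catalyzed pNPP hydrolysis read at 405 nm. IC50 determined at a fixed pNPP concentration of 1 mM. n = 3, mean ± SD.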

[2] = system: Mus musculus; assay: Antidiabetic activity in fasted C57BL/6J mouse assessed as reduction in serum AUC glucose level at 20 mg/kg, po after 240 mins by intraperitoneal glucose tolerance test relative to control; assay type: functional
How it was run: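 Overnight-fasted male C57BL/6J mice dosed orally at 20 mg/kg 0.5 h before an intraperitoneal glucose load of 1.5 g/kg. Blood taken at 0, 30, 60, 120 and 240 min, and serum glucose measured promptly by GOD-POD method in duplicate. AUC 0–240 min compared with vehicle control. Two-way ANOVA with Bonferroni post test, mean ± SEM.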

[3] = Selectivity ratio of IC50 for TCPTP to IC50 for PTP1B
[4] = target: T2, Tyrosine-protein phosphatase non-receptor type 2 (Homo sapiens, UniProt P17706); assay: Inhibition of TCPTP
T2 sequence (P17706 whole entry): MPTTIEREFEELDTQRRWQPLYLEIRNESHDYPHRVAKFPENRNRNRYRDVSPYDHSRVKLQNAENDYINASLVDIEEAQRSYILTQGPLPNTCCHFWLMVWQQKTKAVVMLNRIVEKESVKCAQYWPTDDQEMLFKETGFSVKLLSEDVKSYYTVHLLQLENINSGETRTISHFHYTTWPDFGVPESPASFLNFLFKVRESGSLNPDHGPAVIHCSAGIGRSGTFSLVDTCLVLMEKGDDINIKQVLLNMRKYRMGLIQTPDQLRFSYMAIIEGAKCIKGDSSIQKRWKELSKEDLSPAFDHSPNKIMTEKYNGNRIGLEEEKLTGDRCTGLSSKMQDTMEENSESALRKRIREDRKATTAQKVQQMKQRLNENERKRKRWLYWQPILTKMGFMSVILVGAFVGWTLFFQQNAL

[5] = Selectivity ratio of IC50 for CD45 to IC50 for PTP1B
[6] = Selectivity ratio of IC50 for SHP1 to IC50 for PTP1B
[7] = Selectivity ratio of IC50 for PTPalpha to IC50 for PTP1B
[8] = Selectivity ratio of IC50 for SHP2 to IC50 for PTP1B
[9] = Selectivity ratio of IC50 for LAR to IC50 for PTP1B
[10] = Tmax in fasted C57BL/6J mouse at 20 mg/kg, po; assay type: ADME, organism-based; parameters: dose 20 mg/kg, route oral; settings: in vivo
How it was run: (§1)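 Male C57BL/6J mice (n = 6), fasted overnight, single 20 mg/kg dose by body weight, given po or iv. Plasma separated at 4 °C, stored at −70 °C, then quantified by LC–MS/MS. %F taken from po AUC relative to iv AUC. Mean ± SD.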

[11] = Half life in fasted C57BL/6J mouse at 20 mg/kg, po; assay type: ADME, organism-based; parameters: dose 20 mg/kg, route oral; settings: in vivo; how it was run: as §1
[12] = Oral bioavailability in fasted C57BL/6J mouse at 20 mg/kg; assay type: ADME, organism-based; settings: in vivo; how it was run: as §1
[13] = AUC (0 to infinity) in fasted C57BL/6J mouse at 20 mg/kg, po; assay type: ADME, organism-based; parameters: time infinity, dose 20 mg/kg, route oral; settings: plasma; how it was run: as §1
[14] = Cmax in fasted C57BL/6J mouse at 20 mg/kg, po; assay type: ADME, organism-based; parameters: dose 20 mg/kg, route oral; settings: in vivo; how it was run: as §1
[15] = AUC in fasted C57BL/6J mouse at 20 mg/kg, iv; assay type: ADME, organism-based; parameters: dose 20 mg/kg, route intravenous; settings: plasma; how it was run: as §1

NS(=O)(=O)C(F)(F)c1cc2cc(CN(Cc3ccc(-c4csnn4)cc3)S(=O)(=O)c3ccc(OCC(=O)O)cc3)ccc2cc1Br
IC50 [1]: 0.039 µM

O=C(O)COc1ccc(S(=O)(=O)N(Cc2ccc(-c3csnn3)cc2)Cc2ccc(C3CC(=O)NS3(=O)=O)c(Br)c2)cc1 (stereo not given)
IC50 [1]: 0.48 µM

O=C(O)COc1ccc(S(=O)(=O)N(Cc2ccc(-c3csnn3)cc2)Cc2ccc(C(F)(F)P(=O)(O)O)cc2)cc1
Activity [2]: inactive
Ratio IC50 [3]: 7

O=C(O)COc1ccc(S(=O)(=O)N(Cc2ccc(-c3csnn3)cc2)Cc2ccc(F)c(C(F)(F)P(=O)(O)O)c2)cc1
IC50 [1]: 0.141 µM

NS(=O)(=O)C(F)(F)c1cc2nc(CN(Cc3ccc(-c4csnn4)cc3)S(=O)(=O)c3ccc(OCC(=O)O)cc3)ccc2cc1Br
IC50 [1]: 0.041 µM

O=C(O)COc1ccc(S(=O)(=O)N(Cc2ccc(-c3csnn3)cc2)Cc2ccc(C3CC(=O)NS3(=O)=O)cc2)cc1 (stereo not given)
IC50 [1]: 0.5 µM

NS(=O)(=O)C(F)(F)c1cc2nc(CN(Cc3ccc(-c4csnn4)cc3)S(=O)(=O)c3ccc(OCC(=O)O)cc3)ccc2cc1F
IC50 [1]: 0.038 µM

O=C(O)COc1ccc(S(=O)(=O)N(Cc2ccc(-c3csnn3)cc2)Cc2ccc(C3CC(=O)NS3(=O)=O)c(F)c2)cc1 (stereo not given)
IC50 [1]: 0.46 µM

Cc1cc(CN(Cc2ccc(-c3csnn3)cc2)S(=O)(=O)c2ccc(OCC(=O)O)cc2)ccc1C1CC(=O)NS1(=O)=O (stereo not given)
IC50 [1]: 0.47 µM

O=C(O)COc1ccc(S(=O)(=O)N(Cc2ccc(-c3csnn3)cc2)Cc2ccc(C(F)(F)P(=O)(O)O)c(F)c2)cc1
IC50 [4]: 0.87 µM
Ratio IC50 [5]: > 5000
IC50 [1]: 0.035 µM
Ratio IC50 [6]: > 5000
Ratio IC50 [7]: > 5000
Ratio IC50 [3]: 24
Ratio IC50 [8]: > 5000
Ratio IC50 [9]: > 5000

NS(=O)(=O)C(F)(F)c1cc2cc(CN(Cc3ccc(-c4csnn4)cc3)S(=O)(=O)c3ccc(OCC(=O)O)cc3)ccc2cc1F
IC50 [1]: 0.035 µM

O=C(O)COc1ccc(S(=O)(=O)N(Cc2ccc(-c3csnn3)cc2)Cc2ccc(C(F)(F)P(=O)(O)O)c(Br)c2)cc1
IC50 [4]: 0.75 µM
Ratio IC50 [5]: > 5000
IC50 [1]: 0.05 µM
Ratio IC50 [6]: > 5000
Ratio IC50 [7]: > 5000
Ratio IC50 [3]: 15
Ratio IC50 [8]: > 5000
Ratio IC50 [9]: > 5000

O=C(O)COc1ccc(S(=O)(=O)N(Cc2ccc(-c3csnn3)cc2)Cc2ccc3cc(F)c(C(F)(F)P(=O)(O)O)cc3n2)cc1
Tmax [10]: 41.4 min
half-life [11]: 59.4 min
IC50 [4]: 0.99 µM
Ratio IC50 [5]: > 5000
Activity [2]: 19.18 mg/dL
IC50 [1]: 0.011 µM
Ratio IC50 [6]: > 5000
bioavailability [12]: 0.9%
AUC(0-inf) [13]: 1320 ng·h/mL
Ratio IC50 [7]: > 5000
Cmax [14]: 960 ng/mL
Ratio IC50 [3]: 90
AUC [15]: 147000 ng·h/mL
Ratio IC50 [8]: > 5000
Ratio IC50 [9]: > 5000

O=C(c1ccccc1)C(Cc1ccc2cc(Br)c(C(F)(F)P(=O)(O)O)cc2c1)(Cc1ccc2cc(Br)c(C(F)(F)P(=O)(O)O)cc2c1)n1nnc2ccccc21
Ratio IC50 [3]: 116

NS(=O)(=O)C(F)(F)c1ccc(CN(Cc2ccc(-c3csnn3)cc2)S(=O)(=O)c2ccc(OCC(=O)O)cc2)cc1Br
IC50 [1]: 0.047 µM

O=C(O)COc1ccc(S(=O)(=O)N(Cc2ccc(-c3csnn3)cc2)Cc2ccc(Br)c(C(F)(F)P(=O)(O)O)c2)cc1
IC50 [1]: 0.288 µM

O=C(O)COc1ccc(S(=O)(=O)N(Cc2ccc(-c3csnn3)cc2)Cc2ccc3cc(Br)c(C(F)(F)P(=O)(O)O)cc3c2)cc1
IC50 [1]: 0.017 µM

O=C(O)COc1ccc(S(=O)(=O)N(Cc2ccc(-c3csnn3)cc2)Cc2ccc3cc(Br)c(C(F)(F)P(=O)(O)O)cc3n2)cc1
IC50 [1]: 0.018 µM

NS(=O)(=O)C(F)(F)c1ccc(CN(Cc2ccc(-c3csnn3)cc2)S(=O)(=O)c2ccc(OCC(=O)O)cc2)cc1F
IC50 [4]: 0.62 µM
Ratio IC50 [5]: > 5000
IC50 [1]: 0.031 µM
Ratio IC50 [6]: > 5000
Ratio IC50 [7]: > 5000
Ratio IC50 [3]: 20
Ratio IC50 [8]: > 5000
Ratio IC50 [9]: > 5000

O=C(O)COc1ccc(S(=O)(=O)N(Cc2ccc(-c3csnn3)cc2)Cc2ccc3cc(F)c(C(F)(F)P(=O)(O)O)cc3c2)cc1
Tmax [10]: 18.6 min
half-life [11]: 418 min
IC50 [4]: 0.87 µM
Ratio IC50 [5]: > 5000
Activity [2]: 52.8 mg/dL
IC50 [1]: 0.009 µM
Ratio IC50 [6]: > 5000
bioavailability [12]: 6.51%
AUC(0-inf) [13]: 8910 ng·h/mL
Ratio IC50 [7]: > 5000
Cmax [14]: 6300 ng/mL
Ratio IC50 [3]: 96
AUC [15]: 137000 ng·h/mL
Ratio IC50 [8]: > 5000
Ratio IC50 [9]: > 5000
